# High-throughput results as filed in PubChem BioAssay.
# Most compounds without a hit are left out; they make up all but 1.4% or so of the library.
# CRFR2-BP antag: antagonists of CRF-BP/CRF-R2 complex, primary screen, cell-based, HEK293, calcium dye fluorescence, uHTS; CRF-induced calcium fluorescence; inhibition, % at 11.8 µM; 350,000 tested, 0.59% active;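 active means inhibition of the ligand-induced calcium signal above about 50% at the single tested concentration, limit read from the data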
# Tn7 DDE FP: inhibitors of Tn7 peptide binding to fibrin DD(E), primary screen, biochemical, fluorescence polarization, human fibrin, Tn7 probe | inhibition, % at 8.3 µM | AID 720508, 2013 | 370,000 tested, 0.13% active | FP displacement of FITC-Tn7 peptide from fibrin DD(E); 0% = median of compound wells per plate | Fibrinogen beta chain (Homo sapiens), P02675;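 active means inhibition above the mean of compounds falling within the control limits plus 3 SD of them, cut at about 14% in these data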;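 further: 0% = plate median of compound wells and 100% = 10 µM Aha-Tn7 peptide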
# Target sequence (P02675 whole entry, looked up): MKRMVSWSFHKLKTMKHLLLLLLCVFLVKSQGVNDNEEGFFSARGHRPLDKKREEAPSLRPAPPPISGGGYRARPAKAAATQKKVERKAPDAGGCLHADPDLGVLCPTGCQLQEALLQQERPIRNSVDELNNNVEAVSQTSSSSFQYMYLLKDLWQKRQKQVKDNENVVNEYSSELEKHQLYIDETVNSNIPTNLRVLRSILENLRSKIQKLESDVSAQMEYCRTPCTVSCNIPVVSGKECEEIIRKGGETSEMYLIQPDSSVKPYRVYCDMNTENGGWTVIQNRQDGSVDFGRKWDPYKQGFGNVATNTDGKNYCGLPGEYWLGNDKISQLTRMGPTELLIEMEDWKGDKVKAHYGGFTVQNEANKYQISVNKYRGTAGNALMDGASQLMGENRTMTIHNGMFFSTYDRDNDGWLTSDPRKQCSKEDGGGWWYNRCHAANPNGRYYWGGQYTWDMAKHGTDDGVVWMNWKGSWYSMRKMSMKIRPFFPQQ
#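 System: human fibrin DD(E); quantity: Fibrin-DD(E) at 2 µM final; also added: fluorescent Tn7 probe at 0.1 µM; compound dosing: single nominal test concentration of 8.3 µM per compound; schedule: 10 min preincubation, 3 h with tracer, room temperature; detection: fluorescence polarization of the labelled Tn7 tracer; repeats: one replicate per compound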
# DDE Tn6 FP inh: inhibitors of Tn6 peptide binding to fibrin DD(E), primary screen, biochemical, fluorescence polarization, human fibrin, Tn6 probe; Fibrin DD(E) TRITC-Tn6 fluorescence polarization displacement; inhibition, % at 8.3 µM; 370,000 tested, 0.21% active; AID 720509, 2013;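 active means inhibition above a per-campaign cutoff: mean of compounds within control limits plus 3 SD, cut at about 15% in these data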;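 further: 0% = median of all compound wells on the plate and 100% = blocking peptide control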
# RTF Ca sens inh: cardiac RTF calcium sensitivity inhibitors, primary screen, biochemical, IANBD-TnC fluorescence, EC70 calcium. IANBD-labeled cardiac RTF, Ca2+ fluorescence. inhibition, % at 7.15 µM. 340,000 tested, 0.12% active. AID 493244, 2011;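 active means inhibition above the mean inhibition of all tested compounds plus 3 SD, cut at about 17% in these data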;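 further: assay run at fixed EC70 calcium of 1.6 mM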
# CRFR2-BP ag: agonists of CRF-BP/CRF-R2 complex, primary screen, cell-based, HEK293, calcium dye fluorescence, uHTS; CRF-binding protein / CRF receptor 2 complex (human); calcium dye fluorescence (FLIPR); percent of saturating CRF peptide response; activation, % at 13.2 µM; 350,000 tested, 0.46% active;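 active means activation of at least 50%, plus an integration ratio under a set limit after plate pattern correction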;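 further: plate controls were neutral control wells without compound for no effect and CRF at EC100 for full effect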
# RTF Ca sens act: cardiac RTF calcium sensitivity activators, primary screen, biochemical, IANBD-TnC fluorescence, EC20 calcium | AID 493008, 2010 | 340,000 tested, 0.24% active | activation, % at 7.2 µM | IANBD-labeled TnC RTF fluorescence at EC20 calcium; 0% EC20 calcium, 100% full calcium;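 active means activation above the mean over all tested compounds plus 3 SD, cut at about 30% in these data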;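 further: rise in fluorescence read as greater calcium sensitivity of cardiac thin filaments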
# The depositor's hits bear a star; i = inactive; x = no result shown.
SMILES,CRFR2-BP antag,Tn7 DDE FP,DDE Tn6 FP inh,RTF Ca sens inh,CRFR2-BP ag,RTF Ca sens act
COc1ccccc1N/C(N)=N/c1nc(C)cc(C)n1,0.0,-6.7,2.5,0.7,9.2,-0.9
Cc1cc(Br)cn2c(Cc3cccc(Cl)c3)c(-c3cccc(Cl)c3)nc12,x,3.4,-0.5,x,x,x
O=C1NC(=S)SC1=Cc1ccc(F)cc1,34.2,-2.7,-5.2,-1.8,16.9,-4.0
CCOC(=O)CN1C(=O)NC(C)(c2ccc(OC(F)F)cc2)C1=O (stereo not given),-0.8,-3.7,5.2,-0.9,-0.1,0.4
CCOCCCn1c(SCc2nc3ccccc3s2)nc2ccccc2c1=O,-72.9,-4.2,1.2,1.2,51.5*,1.6
CCn1c(=N)n(CC(O)COc2ccc(C)cc2)c2ccccc21 (stereo not given),-14.7,7.0,-12.2,4.9,1.0,0.0
COc1ccc(OCCCC(=O)Nc2cccnc2)cc1,53.0*,10.6,-4.3,-0.8,-4.5,0.1
COc1ccc(C)cc1NCc1ccc([N+](=O)[O-])cc1,27.8,-10.2,-1.0,-0.2,-4.7,-9.6
CCOC(=O)CC[C@@]1(C(=O)OCC)C[C@@H](CC(=O)N2CCOCC2)C(=O)N2CCCC=C21,x,-8.1,-2.7,x,x,x
O=C(O)c1ccc2nc(-c3ccccc3)c(-c3ccccc3)nc2c1,18.8,-6.4,1.5,-2.4,-1.3,-4.9
Cc1ccc(SCc2ccc(C(=O)Nc3ccccc3Br)cc2)cc1,-92.7,-0.7,4.1,14.8,74.2*,4.0
CC(CCc1ccco1)NC(=O)CCc1nnc2ccc(NCc3ccccc3)nn12 (stereo not given),53.0*,0.8,-5.2,-6.8,0.6,-0.9
O=c1cc(C(F)(F)F)[nH]c2ccc(C(F)(F)F)cc12,34.0,6.5,-6.0,-1.0,45.6,10.4
Cc1ccc(CN2CC(=O)N3[C@H]4c5cc(Cl)ccc5OC[C@@H]4[C@H](c4ccccc4)[C@]3(C)C2=O)cc1,72.2*,-6.3,-2.1,-0.2,4.2,-7.0
Cc1c(C2Nc3ccccc3NC3=C2C(=O)CC(C)(C)C3)cnn1C (stereo not given),-7.0,15.4*,2.2,-42.3,5.8,26.0
COCCNC(=O)/C(C#N)=C/c1ccc(N2CCOCC2)o1,-36.2,-19.5,-6.7,-54.4,42.2,61.2*
CC(C)(C)N1Cc2nnn(CC3CCCCC3)c2-c2ccccc2S1(=O)=O,x,-4.0,2.6,x,x,x
O=C(c1ccc(F)cc1)C1CCN(Cc2ccccc2F)CC1,57.7*,-0.5,4.2,x,-0.9,x
O=C(NCCCN1CCOCC1)C(=O)NCCc1ccccc1,15.5,-7.2,-0.2,-6.7,-0.1,0.4
CC(=O)c1ccc(S(=O)(=O)Nc2ccc(C(=O)NCC(c3cccs3)N3CCOCC3)cc2)cc1 (stereo not given),4.9,2.0,1.1,-27.6,0.7,1.4
O=C(O)CCNc1cc(N2CCN(C(=O)c3ccco3)CC2)c2noc3c2c1C(=O)c1ccccc1-3,-17.1,-4.3,46.4*,-9.0,0.6,138.8*
Cc1ccccc1C1=NC(C(F)(F)F)(C(F)(F)F)c2c(n(C)c(=O)n(C)c2=O)N1,15.1,-6.6,-0.8,8.7,-1.4,-1.4
C=CCn1c(SCC(=O)Nc2c(C)cccc2C)nnc1-c1ccncc1,52.5*,2.7,-0.4,-27.3,2.0,6.8
O=c1c2cc(Br)ccc2nc(-c2ccc([N+](=O)[O-])cc2)n1O,12.3,-4.4,-0.5,-6.7,100.6*,2.0
CCCOc1ccc(C(=O)N2CCN(c3ccc(NC(=O)CC)cc3Cl)CC2)cc1,61.7*,9.2,0.2,4.5,-2.2,-4.3
SMILES,CRFR2-BP antag,Tn7 DDE FP,DDE Tn6 FP inh,RTF Ca sens inh,CRFR2-BP ag,RTF Ca sens act
O=S(=O)(NCc1ccccn1)c1cc(C(F)(F)F)ccc1Cl,-1.1,-4.6,7.9,0.5,-3.8,-4.9
CC(N)c1csc(Nc2ccc(S(C)(=O)=O)cc2)n1 (stereo not given),x,3.3,10.7,x,x,x
Cc1ccc(N=Nc2ccc(O)c(P(=O)(c3ccccc3)c3ccccc3)c2)cc1,107.6*,-8.8,-0.3,-8.7,-1.2,-3.8
O=S(=O)(Nc1cccc(-c2cn3cccnc3n2)c1)c1ccccc1,-0.7,1.9,-8.7,-6.2,-0.2,-2.1
Brc1ccc(-c2nnc(Cc3ccccc3)o2)cc1,10.2,5.0,-3.0,x,-4.2,x
CCCCCCCCNS(=O)(=O)CC1NCc2cc(F)ccc21 (stereo not given),x,-2.5,7.1,x,x,x
CC(=O)Nc1ccc(/C=N/N2C(=O)NC(C)(c3ccc(OC(F)F)cc3)C2=O)cc1 (stereo not given),-91.4,5.5,1.7,0.9,129.8*,0.3
Cc1onc(-c2ccccc2)c1C(=O)NC(=S)NNC(=O)c1ccccc1O,-138.2,1.2,-1.1,-2.9,202.3*,-0.7
COC(=O)C(CCC(C(=O)OC)N1C(=O)c2ccccc2C1=O)N1C(=O)c2ccccc2C1=O (stereo not given),0.2,-4.0,0.7,-15.9,0.1,3.1
COC(=O)C1CN(Cc2cn(Cc3ccc(Cl)cc3)nn2)CCS(=O)(=O)N1Cc1ccccc1 (stereo not given),x,-14.8,-3.0,x,x,x
CC1(C)C2CC=C(/C=N/NC(=O)c3ccccc3O)C1C2 (stereo not given),58.6*,-2.4,3.9,-7.1,46.6,0.6
CCN1/C(=C/c2ccc3cc(C)cc(C)c3[n+]2CC)Sc2cc(C)ccc21,-206.0,-22.8,-4.1,-138.8,182.0*,66.3*
CC(C)(C)C(=O)/C=c1\s/c(=C\c2ccc(-c3ccc([N+](=O)[O-])cc3)o2)c(=O)n1CC(=O)NC(N)=O,-139.0,-8.8,4.7,-90.6,212.2*,53.7*
Cn1c(=O)c(C(=O)NNC(=O)c2ccc(Br)cc2)c(O)c2ccccc21,32.3,7.4,-0.8,2.9,1.0,-7.0
O=C(NCCc1ccccc1)c1cccc2c1C(=O)N(C1CCCCC1)C2,15.3,4.3,5.8,-1.4,2.1,-0.7
Cc1cc(N2CCC[C@@H]2C)nc2ccccc12,x,2.9,-1.9,x,x,x
O=C(NCc1cccc(Cl)c1)C1CCC(=O)N(CC2CCCCC2)C1 (stereo not given),85.7*,-1.5,0.3,-6.1,-4.3,-1.0
CCCCCc1ccc(NC(=O)O[C@@H]2CC[C@@]34CCCN3C(=O)CCC[C@H]4C2)cc1,x,3.8,1.5,x,x,x
CCCN1CNc2c(c(=O)[nH]c(=S)n2CCc2cccc(Cl)c2Cl)C1,x,6.3,2.7,x,x,x
O=C(Nc1ccc(OC(F)(F)F)cc1)Nc1nc2ncccn2c1-c1ccc(C(F)(F)F)cc1,x,-4.1,-5.6,x,x,x
OC(c1ccccc1)(c1ccccc1)C1CCN(CCCNc2ccccc2F)CC1,x,2.2,-2.4,x,x,x
CS(=O)(=O)N(Cc1ccccc1)c1ccc(C(=O)N2CCOCC2)cc1,-50.4,5.9,-3.1,-0.6,123.1*,3.7
